# Experimental data from ChEMBL document CHEMBL1136818, “The development of new triazole based inhibitors of tumor necrosis factor-alpha (TNF-alpha) production” (Bioorg Med Chem Lett, 2003).
# Where “and” joins values, the source holds several entries; their conditions need not be identical. Equal entries are not always repeated.
# Test system: THP-1
# Test: Inhibitory activity against TNF-alpha production using lipopolysaccharide (LPS) stimulated human monocytic cells (THP-1); NA: Not active
# Type: functional, cell-based
# Conditions: not given; call rule not given here
# How it was run: (§1)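 THP-1 human monocytic cells (2.0 × 10^5/well), in duplicate cultures, preincubated 15 min with or without inhibitor at various concentrations, then stimulated with LPS 2 μg/mL. TNF-α released measured by ELISA 4 h after stimulation; cell viability after the 4 h incubation checked by MTS assay. Standard deviation typically ±30% of the mean or less.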
row,Compound,IC50
1,CCOCn1nnc(-c2ccc(F)cc2)c1-c1ccncc1,Not Active

# Test system: not listed separately
# Test: Half life period was determined
# Type: ADME, organism-based
# Conditions: rat, in vivo
row,Compound,half-life
1,CCOCn1nnc(-c2ccc(F)cc2)c1-c1ccnc(Oc2cccc(NC(C)=O)c2)n1,2.2 h

# Test system: THP-1
# Test: Inhibitory activity against TNF-alpha production using lipopolysaccharide stimulated human monocytic cells
# Type: functional, cell-based
# Conditions: Homo sapiens, THP-1
# How it was run: as §1
row,Compound,IC50
1,CCOCn1nnc(-c2ccnc(NCc3ccccc3)n2)c1-c1ccc(F)cc1,557 nM
2,CCOCn1nnc(-c2ccc(F)cc2)c1-c1ccnc(N[C@H](C)c2ccccc2)n1,46 nM
3,COc1ccc(C(=O)n2nc(-c3ccncc3)c(-c3ccc(F)cc3)n2)cc1,3300 nM
4,CCOCn1nnc(-c2ccncc2)c1-c1ccc(F)cc1,490 nM
5,COCn1nc(-c2ccncc2)c(-c2ccc(F)cc2)n1,7590 nM
6,CCOCn1nnc(-c2ccnc(N[C@H](C)c3ccccc3)n2)c1-c1ccc(F)cc1,1600 nM
7,O=C(Nc1ccccc1)n1nc(-c2ccncc2)c(-c2ccc(F)cc2)n1,> 10000 nM
8,CCOCn1nnc(-c2ccnc(Oc3cccc(NC(C)=O)c3)n2)c1-c1ccc(F)cc1,189 nM
9,CN(C(=O)n1nc(-c2ccncc2)c(-c2ccc(F)cc2)n1)c1ccccc1,1920 nM
10,C[S+]([O-])c1ccc(-c2nc(-c3ccc(F)cc3)c(-c3ccncc3)[nH]2)cc1 (centres undefined) [SB-203580],72 nM
11,CCOCn1nnc(-c2ccnc(N[C@@H](C)c3ccccc3)n2)c1-c1ccc(F)cc1,306 nM
12,CCOCn1nc(-c2ccc(F)cc2)c(-c2ccnc(Oc3ccccc3)n2)n1,4020 nM

# Now from value to compound:
row,IC50,Compound
1,3760 nM,COCCn1nc(-c2ccncc2)c(-c2ccc(F)cc2)n1
2,3720 nM,Fc1ccc(-c2nn(C(=S)Sc3ccccc3)nc2-c2ccncc2)cc1
3,1320 nM,COc1ccc(-n2nc(-c3ccncc3)c(-c3ccc(F)cc3)n2)cc1
4,74 nM,CCOCn1nnc(-c2ccc(F)cc2)c1-c1ccnc(Oc2ccccc2)n1
5,12.5 nM,Fc1ccc(-c2[nH]nnc2-c2ccncc2)cc1
6,744 nM,COc1ccc(-n2nc(-c3ccncc3)c(-c3ccc(F)cc3)n2)cc1OC
7,4800 nM,COc1ccc(S(=O)(=O)n2nc(-c3ccncc3)c(-c3ccc(F)cc3)n2)cc1
8,8 nM,CCOCn1nnc(-c2ccc(F)cc2)c1-c1ccnc(Oc2cccc(NC(C)=O)c2)n1
9,54 nM,CCOCn1nnc(-c2ccc(F)cc2)c1-c1ccnc(N[C@@H](C)c2ccccc2)n1
10,100 nM,CCOCn1nnc(-c2ccc(F)cc2)c1-c1ccnc(NCc2ccccc2)n1
11,3830 nM,CCOC(=O)n1nc(-c2ccncc2)c(-c2ccc(F)cc2)n1

# Same assay, conditions: thp-1
row,Compound,IC50
1,CCOCn1nnc(-c2ccnc(Oc3ccccc3)n2)c1-c1ccc(F)cc1,611 nM and 164 nM
2,CCOCn1nc(-c2ccncc2)c(-c2ccc(F)cc2)n1,490 nM

# Test system: not listed separately
# Test: Clearance was determined
# Type: ADME, organism-based
# Conditions: rat, in vivo
row,Compound,clearance
1,CCOCn1nnc(-c2ccc(F)cc2)c1-c1ccnc(Oc2cccc(NC(C)=O)c2)n1,36.5 mL/min/kg

# Test system: not listed separately
# Test: Oral bioavailability in the rat was determined
# Type: ADME, organism-based
# Conditions: in vivo
row,Compound,bioavailability
1,CCOCn1nnc(-c2ccc(F)cc2)c1-c1ccnc(Oc2cccc(NC(C)=O)c2)n1,56%
